# PREPL inhibitor: inhibits the human prolyl oligopeptidase-like enzyme; Q4J6C6; recombinant PREPL, fluorescence polarization activity-based probe; inhibition, % at 5.96 µM; hit rate 0.68% among 320,000; AID 2751; in the data active = inhibition above about 43%;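 note: 0% = enzyme with DMSO and 100% = wells lacking enzyme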
# LYPLA2 inh: blocks human lysophospholipase 2, a PME1 counter-screen | O95372 | recombinant LYPLA2, FP-Rh probe fluorescence polarization | inhibition, % at 5.9 µM | hit rate 0.38% among 320,000 | AID 2177;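 active = inhibition above the screen-wide mean plus 3 SD, limit set per campaign, cut at about 26% in these data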;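 note: 0% = LYPLA2 with DMSO and 100% = wells lacking LYPLA2 enzyme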
# proCasp3 act: activates human procaspase-3; P42574; activation, % at 8.5 µM; recombinant procaspase-3 D3A, Ac-DEVD-pNA absorbance 405 nm; hit rate 0.11% among 330,000;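 active = activation above the mean of all tested compounds plus 3 SD, cut at about 21% in these data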;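 note: 0% = DMSO alone and 100% = DMSO wells spiked with extra 5 µM PC-3 D3A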
# Target sequence (P42574 whole entry D9A/D28A/D175A): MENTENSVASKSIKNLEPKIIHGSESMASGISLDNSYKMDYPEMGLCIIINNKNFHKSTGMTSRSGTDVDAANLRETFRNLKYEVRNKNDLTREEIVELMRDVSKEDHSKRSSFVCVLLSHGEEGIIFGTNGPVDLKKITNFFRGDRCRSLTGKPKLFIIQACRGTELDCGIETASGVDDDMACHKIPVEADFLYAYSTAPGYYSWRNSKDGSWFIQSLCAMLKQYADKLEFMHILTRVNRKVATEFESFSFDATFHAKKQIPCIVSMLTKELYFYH
#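 Test system: Procaspase-3 D3A mutant, all three cleavage aspartates alanine | Dosing: Single dose, 8.5 µM nominal compound, 0.8% DMSO | Schedule: 1 h preincubation, 2 h reaction | Technique: 405 nm absorbance of p-nitroaniline, reads at 0 and 120 min | Repeats: One well per compound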
# LYPLA1 counter: counter-screen for PME1 inhibitors: inhibitors of human LYPLA1. AID 2174. inhibition, % at 5.9 µM. recombinant LYPLA1, FP-Rh probe fluorescence polarization. hit rate 0.16% among 320,000;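 active = inhibition above the mean of all tested compounds plus 3 SD, set per campaign, cut at about 14% in these data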;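 note: inhibitors block serine hydrolase probe labeling of LYPLA1 so polarization falls; 0% = enzyme with DMSO and 100% = wells lacking LYPLA1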
# proCasp7 act: activates human procaspase-7, counter-screen for procaspase-3 activators. activation, % at 8.5 µM. hit rate 0.093% among 330,000. AID 463210. recombinant procaspase-7, Ac-DEVD-pNA absorbance 405 nm; D23A/D198A/D206A triple mutant, cannot self-cleave; scale: DMSO 0, 5 µM enzyme 100. P55210;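 active = percent activation above the screen-wide mean plus 3 SD, cut at about 25% in these data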
# Target sequence (P55210 whole entry D23A/D198A/D206A): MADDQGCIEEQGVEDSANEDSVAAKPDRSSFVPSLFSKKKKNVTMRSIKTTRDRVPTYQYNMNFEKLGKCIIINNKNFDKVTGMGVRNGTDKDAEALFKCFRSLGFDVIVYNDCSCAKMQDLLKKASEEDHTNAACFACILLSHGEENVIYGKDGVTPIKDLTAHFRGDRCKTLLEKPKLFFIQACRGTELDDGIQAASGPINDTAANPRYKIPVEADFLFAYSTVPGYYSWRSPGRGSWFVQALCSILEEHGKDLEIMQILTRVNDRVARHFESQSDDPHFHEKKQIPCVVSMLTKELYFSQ
#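 Assay system: Uncleavable procaspase-7 mutant enzyme; Input: 2 µM procaspase-7 mutant as dispensed; Also added: DEVD-pNA substrate; Medium: Zinc-free HEPES pH 7.4 with 300 mM NaCl, 0.01% Triton X-100; Timing: 1 h compound preincubation, 2 h substrate cleavage, 25 °C; Measured by: Epi-absorbance of released pNA at 405 nm, two timepoints.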
# PC3 dual counter: counter-screen: procaspase-3 (human) activation; shares compounds with proCasp7 act; recombinant PC-3 D3A, Ac-DEVD-pNA absorbance 405 nm; aspartates 9, 28, 175 changed to alanine; 100% = enzyme control; activation, % at 8.5 µM; 290 tested, under 10 active;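 active = mean percent activation across triplicates above a set limit taken from the earlier primary procaspase-3 screen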;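 note: 0% = DMSO wells and 100% = DMSO wells with 5 µM added PC-3 D3A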
# Procasp7 act: procaspase-7 (human) activation, dual activator confirmation | shares compounds with proCasp7 act | recombinant procaspase-7, Ac-DEVD-pNA absorbance 405 nm; D23A/D198A/D206A mutant that cannot self-cleave | activation, % at 8.5 µM | 290 tested, under 10 active | AID 493115;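 active = mean activation above a set limit carried over from the earlier primary screen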;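 note: 0% = DMSO only and 100% = DMSO with added 5 µM PC-7 enzyme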
# Active calls of the source: *; . = no result given. Hits are enriched below; roughly 1.1% of the tested compounds scored in any of these assays.
SMILES,PREPL inhibitor,LYPLA2 inh,proCasp3 act,LYPLA1 counter,proCasp7 act,PC3 dual counter,Procasp7 act
CCC1(CC)NC(=O)N(CC(=O)Nc2cccc3ccccc23)C1=O,6,.,0,.,12,.,.
CCOC(=O)c1ccc2nc(NC(=O)c3ccco3)sc2c1,-3,-2,24*,-1,30*,-29,-36
O=C(CCOc1ccccc1)Nc1ccnn1C1CCN(C(=O)CCC(F)(F)F)CC1,3,10,2,1,-14,.,.
CC(=O)NC1=C(N(C)C2CCS(=O)(=O)C2)C(=O)c2ccccc2C1=O (stereo not drawn),0,-2,0,0,10,.,.
CC(=O)Nc1ccc(O)c(-c2nc3ccccc3s2)c1,2,3,8,-2,36*,0,-1
COc1ccc(-c2c(-c3ccc(C#N)cc3)oc(=O)c3cc(OC)c(OC)cc23)cc1,-8,.,15,.,26*,-4,-6
COc1ccc(OCCn2cc(/C=C(\C#N)C(=O)NCc3ccco3)c3ccccc32)cc1,-6,6,5,0,7,.,.
Cc1c(NCc2cc(Cl)ccc2O)c(=O)n(-c2ccccc2)n1C,2,-2,2,-1,1,.,.
Nc1ccc(-n2c(N)c(C(=O)NCc3ccc4c(c3)OCO4)c3nc4ccccc4nc32)cc1,15,-4,-5,0,44*,-29,-31
COc1ccc(C2CC(c3ccccc3F)=NN2c2ccc(S(N)(=O)=O)cc2)cc1 (stereo not drawn),.,.,34*,.,35*,-29,-34
O=C(Cn1c(=O)c2cccn2c2cccnc21)N1CCN(c2ccc(Cl)cc2)CC1,40,3,5,-2,2,.,.
Cc1cc(-c2nc3cccnc3s2)ccc1NS(=O)(=O)c1cccs1,-6,1,17,1,26*,-28,-34
CCCCCCSc1cccc(-c2nc3ccc(Cl)cn3c2NCc2ccccc2)c1,14,4,-20,-3,-12,.,.
O=C(Nc1sc2c(c1C(=O)NCC1CCCO1)CCCC2)c1cccs1 (stereo not drawn),32,0,16,-2,37*,1,-2
COc1ccc(-n2c(N)c(C(=O)NCc3ccco3)c3nc4ccccc4nc32)cc1OC,1,7,12,4,32*,-29,-35
CCOC(=O)[C@@H]1[C@H]2COc3cc(OC)ccc3[C@@H]2N2C(=O)N(c3ccc(Cl)cc3)C(=O)[C@@]12C,-92,2,-4,0,5,.,.
O=C(Nc1ccc2c(c1)OCCO2)c1cnn(-c2ccccc2)n1,28,-4,7,-5,8,.,.
Cc1cccc(C2=NN(c3ccc(Br)cc3)[C@@H](C(=O)N3CCOC3=O)[C@@H]2c2ccccc2)c1,.,.,20,.,32*,-30,-33
COc1cc(Cn2c(N)c(C#N)c3nc4ccccc4nc32)cc(OC)c1,12,1,91*,-5,85*,-29,-35
Cc1cc(C)n2nc(C(=O)OCC(=O)Nc3ccc4c(c3)OCCO4)nc2n1,2,2,2,1,4,.,.
C=CC[C@@H](CC(=O)N(CCO)Cc1ccccc1)C(=O)N[C@H](C)COC(=O)[C@@H](CC=C)Cc1ccc(F)cc1,6,.,0,.,27*,2,1
COC(=O)C1=C(C)NC(=O)NC1c1ccc(N2CCC(c3ccccc3)=N2)cc1 (stereo not drawn),-3,-4,85*,0,38*,-30,-35
O=C(Cn1c2ccccc2c(=O)c2ccccc21)Nc1cccc(F)c1,-12,-74,50*,-39,93*,-28,-38
COc1ccc2c(c1)CN(C)S(=O)(=O)c1ccccc1-2,.,.,8,.,-2,.,.
COc1ccc(OC)c(NC(=O)c2ccccc2OC(C)=O)c1,2,-2,-10,-4,2,.,.
SMILES,PREPL inhibitor,LYPLA2 inh,proCasp3 act,LYPLA1 counter,proCasp7 act,PC3 dual counter,Procasp7 act
O=C(NNC(=O)C1CC(c2cccnc2)=NO1)Nc1ccccc1F (stereo not drawn),7,0,-3,0,26*,1,3
CCNC(=O)CC1SC(=Nc2ccc(C)c([N+](=O)[O-])c2)N(C)C1=O (stereo not drawn),15,2,10,0,-4,.,.
C[C@@H]1CN([C@H](C)CO)C(=O)c2cc(NS(=O)(=O)c3cn(C)cn3)ccc2O[C@H]1CN(C)C(=O)Nc1ccccc1,0,.,-2,.,2,.,.
CCC(C)Sc1cc(-c2nc3ccc(C)cn3c2NCc2ccccc2)ccc1OC (stereo not drawn),13,-3,22*,-7,28*,-27,-30
COc1ccc(C(=O)Nc2ccccc2N2CCCC2)cc1S(=O)(=O)N1CCOCC1,3,0,3,-2,-1,.,.
CCC(=O)N1CCN(c2ccccc2NC(=O)c2cccs2)CC1,3,3,-3,-5,-1,.,.
CCN(CC)c1ccc(C(=O)OCc2cc(=O)oc3cc(O)ccc23)cc1,21,2,32*,-3,40*,0,0
CCOP(=O)(OCC)c1nc(-c2cccc3ccccc23)oc1NCCc1ccc(OC)cc1,11,-1,22*,-2,30*,-28,-36
O=C(Nc1ccc2c(c1)OCCO2)c1coc2ccccc2c1=O,2,-2,8,2,36*,8,0
CC1C(=O)N2CCCc3cc(S(=O)(=O)Nc4ccccc4C(N)=O)cc1c32 (stereo not drawn),11,1,-9,1,16,.,.
Cc1ccc2[nH]nc(C(=O)N3CCCC(C(=O)c4ccc(Cl)cc4)C3)c2c1 (stereo not drawn),38,-7,-4,-2,3,.,.
COc1ccc2nc3cc(Cl)ccc3c(Nc3cc(C(C)C)c(O)cc3C)c2c1,35,-1,-18,-9,26*,-18,-23
COc1ccccc1-n1cc(-c2ccccc2)c2c(=S)nc[nH]c21,7,4,7,-1,7,.,.
CCCc1cc(=O)oc2c(C)c(OCC(=O)Nc3ccc(CN4CCOCC4)cc3)ccc12,-5,-1,3,-6,20,.,.
COc1ccccc1OC(=O)CCN1c2ccccc2Sc2ccccc21,16,7,2,0,-5,.,.
COc1cccc(N(C(=O)c2csnn2)C(C(=O)NC2CCCC2)c2ccccc2)c1 (stereo not drawn),1,-1,-7,0,-10,.,.
C=CCNC1=C(Cl)C(=O)N(c2cccc(Cl)c2Cl)C1=O,-2,8,6,-2,32*,9,5
CSc1nnc(-c2cc3c(s2)-c2ccccc2CC3)o1,7,-6,-28,-6,33*,-28,-28

# Screening data: PubChem BioAssay, The Scripps Research Institute Molecular Screening Center
